Experimental data taken from ChEMBL document CHEMBL1759908, “Design, synthesis and potential 6 Hz psychomotor seizure test activity of some novel 2-(substituted)-3-{[substituted]amino}quinazolin-4(3H)-one” (Eur J Med Chem, 2011).
Active and inactive are the calls of the source.

Legend:
Mus musculus [1] = assay: Anticonvulsant activity in CF1 mouse assessed as protection against 32 mA-current- for 3 secs induced seizure at 100 mg/kg, ip after 0.25 hr by 6Hz psychomotor seizure test; format: functional
How it was run: (§1)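 Male CF-1 mice (18-25 g) received 100 mg/kg i.p. as a suspension in 0.5% methylcellulose. At 0.25, 0.5, 1.0, 2.0 and 4.0 h, four mice per time point were stimulated through corneal electrodes (32 mA, 3 s, 6 Hz). Mice without psychomotor seizure behaviour were counted as protected. Results are reported as number protected over number tested.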

Mus musculus [2] = assay: Anticonvulsant activity in CF1 mouse assessed as protection against 32 mA-current- for 3 secs induced seizure at 100 mg/kg, ip after 4 hrs by 6Hz psychomotor seizure test; format: functional, organism-based; design: dose 100 mg/kg; how it was run: as §1
Mus musculus [3] = assay: Anticonvulsant activity in CF1 mouse assessed as protection against 32 mA-current- for 3 secs induced seizure at 100 mg/kg, ip after 0.5 hr by 6Hz psychomotor seizure test; format: functional; how it was run: as §1
Mus musculus [4] = assay: Neurotoxicity in CF1 mouse assessed as minimal motor impairment at 100 mg/kg, ip after 1 min by rotarod test; format: toxicity, organism-based; design: dose 100 mg/kg, route intraperitoneal; conditions: in vivo
How it was run: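 Neurotoxicity was scored as minimal motor impairment on the rotarod. Male CF-1 mice (18-25 g) received 100 mg/kg i.p. as a 0.5% methylcellulose suspension. Results are given as number toxic over number tested.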

Mus musculus [5] = assay: Anticonvulsant activity in CF1 mouse assessed as protection against 32 mA-current- for 3 secs induced seizure at 100 mg/kg, ip after 2 hrs by 6Hz psychomotor seizure test; format: functional; how it was run: as §1
Mus musculus [6] = assay: Anticonvulsant activity in CF1 mouse assessed as protection against 32 mA-current- for 3 secs induced seizure at 100 mg/kg, ip after 1 hr by 6Hz psychomotor seizure test; format: functional; how it was run: as §1
[7] = Lipophilicity, log P of the compound in octanol-phosphate buffer; format: physicochemical
How it was run: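 Experimental log P was measured by octanol-phosphate buffer partition. The mixture stood 24 h at room temperature and was then equilibrated 6 h in a separating funnel. Phases were separated and membrane-filtered, and drug in the aqueous phase was quantified by UV spectroscopy.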

Mus musculus [8] = assay: Anticonvulsant activity in CF1 mouse at 30 to 300 mg/kg, ip by maximal electroshock test; format: functional, organism-based
How it was run: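 Male CF-1 mice (18-25 g) were dosed i.p. at 30, 100 and 300 mg/kg (0.5% methylcellulose suspension). Maximal electroshock protection and neurotoxicity were assessed 30 min and 4 h after administration.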

Mus musculus [9] = assay: Anticonvulsant activity in CF1 mouse at 30 to 300 mg/kg, sc after 30 mins by subcutaneous metrazole seizure threshold test; format: functional, organism-based
Mus musculus [10] = assay: Anticonvulsant activity against 32 mA-current- for 3 secs induced seizure in ip dosed CF1 mouse after 0.5 hr by 6Hz psychomotor seizure test; format: functional
How it was run: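 Quantitative 6 Hz test in male CF-1 mice. The compound was suspended in 0.5% methylcellulose and given i.p. at 50, 100, 200 and 350 mg/kg, eight mice per dose. Mice were stimulated through corneal electrodes (32 mA, 3 s) at a 0.5 h time of peak effect. ED50 was derived from the number of mice protected per dose.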

[11] = Neuroprotective activity against kainic acid induced toxicity in hippocampus slices after 4 hrs propidium iodide staining; format: functional, tissue-based
How it was run: (§2)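 Organotypic hippocampal slice cultures were exposed to NMDA or kainic acid alone, or with the investigational compound, in the presence of propidium iodide. Cell death was read as propidium iodide fluorescence intensity and compared with slices given excitotoxin alone.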

[12] = Toxicity in ip dosed CF1 mouse after 0.5 hr; format: organism-based; conditions: in vivo
How it was run: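 Quantitative toxicity test in male CF-1 mice dosed i.p. (0.5% methylcellulose suspension) at 50, 100, 200 and 350 mg/kg, eight mice per dose. Motor impairment was scored at 0.5 h and TD50 derived from the number of toxic mice over the number tested.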

[13] = Neuroprotective activity against N-methyl-D-aspartate induced toxicity in hippocampus slices after 4 hrs propidium iodide staining; format: functional, tissue-based; how it was run: as §2

logP [7] | SMILES | Activity (Mus musculus [2]) | Activity (Mus musculus [3]; route intraperitoneal) | Activity (Mus musculus [4]) | Activity (Mus musculus [5]) | also measured
6.12 | CCCc1nc2ccccc2c(=O)n1/N=C/c1ccc(Oc2ccc3ccccc3c2)cc1 | inactive | 50% | Non-toxic | inactive | Activity (Mus musculus [1]; route intraperitoneal): 50%; Activity (Mus musculus [6]; route intraperitoneal): 25%
4.01 | Cc1nc2ccccc2c(=O)n1/N=C/c1ccc(Oc2ccc3c(c2)OCO3)cc1 | inactive |  | Non-toxic | inactive | Activity (Mus musculus [1]): inactive; Activity (Mus musculus [6]): inactive
4.01 | Cc1nc2ccccc2c(=O)n1/N=C/c1ccc(Oc2ccccc2)cc1 | inactive |  | Non-toxic | inactive | Activity (Mus musculus [1]): inactive; Activity (Mus musculus [6]): inactive
5.78 | CCCc1nc2ccccc2c(=O)n1/N=C/c1ccc(Oc2ccc(Cl)cc2)cc1 | inactive |  | Non-toxic | inactive | Activity (Mus musculus [1]; route intraperitoneal): 50%; Activity (Mus musculus [3]): inactive; Activity (Mus musculus [6]): inactive
4.82 | CCCc1nc2ccccc2c(=O)n1/N=C/c1ccc(Oc2ccc3c(c2)OCO3)cc1 |  |  |  |  | 
5.22 | CCCc1nc2ccccc2c(=O)n1/N=C/c1ccc(Oc2ccc(F)cc2)cc1 | inactive |  | Non-toxic | inactive | Activity (Mus musculus [3]): inactive; Activity (Mus musculus [6]): inactive
4.32 | Cc1ccc(Oc2ccc(/C=N/n3c(C)nc4ccccc4c3=O)cc2)cc1 | inactive | 75% | Non-toxic |  | Activity (Mus musculus [1]; route intraperitoneal): 50%; Activity (Mus musculus [5]; route intraperitoneal): 25%
4.6 | Cc1nc2ccccc2c(=O)n1/N=C/c1ccc(Oc2ccc(Cl)cc2)cc1 |  |  |  |  | 
5.2 | CCCc1nc2ccccc2c(=O)n1/N=C/c1ccc(Oc2ccccc2)cc1 | inactive |  | Non-toxic | inactive | Activity (Mus musculus [1]): inactive
6.38 | O=c1c2ccccc2nc(-c2ccccc2)n1/N=C/c1ccc(Oc2ccc(Cl)cc2)cc1 |  |  |  |  | Activity (Mus musculus [8]): inactive; Activity (Mus musculus [9]): inactive
4.03 | O=C1Nc2ccccc2/C1=N\n1c(-c2ccccc2)nc2ccccc2c1=O |  |  |  |  | Activity (Mus musculus [8]): inactive; Activity (Mus musculus [9]): inactive
6.53 | O=c1c2ccccc2nc(-c2ccccc2)n1/N=C/c1ccc(Oc2ccc3ccccc3c2)cc1 |  |  |  |  | Activity (Mus musculus [8]): inactive; Activity (Mus musculus [9]): inactive
3.23 | CCCc1nc2ccccc2c(=O)n1/N=C1/C(=O)Nc2ccccc21 | inactive | 50% | Non-toxic |  | Activity (Mus musculus [1]; route intraperitoneal): 75%; Activity (Mus musculus [5]; route intraperitoneal): 25%; Activity (Mus musculus [6]; route intraperitoneal): 50%
6.02 | CCCc1nc2ccccc2c(=O)n1/N=C/c1ccc(Oc2ccc(Cl)c(C)c2)cc1 | inactive |  | Non-toxic |  | Activity (Mus musculus [1]; route intraperitoneal): 50%
5.22 | Cc1nc2ccccc2c(=O)n1/N=C/c1ccc(Oc2ccc3ccccc3c2)cc1 | inactive | 50% | Non-toxic | inactive | Activity (Mus musculus [1]): inactive; Activity (Mus musculus [6]): inactive
6.01 | O=c1c2ccccc2nc(-c2ccccc2)n1/N=C/c1ccc(Oc2ccc3c(c2)OCO3)cc1 | inactive |  | Non-toxic | inactive | Activity (Mus musculus [3]): inactive; Activity (Mus musculus [6]): inactive
6.39 | O=c1c2ccccc2nc(-c2ccccc2)n1/N=C/c1ccc(Oc2ccc(Br)cc2)cc1 |  |  |  |  | 
4.21 | Cc1nc2ccccc2c(=O)n1/N=C/c1ccc(Oc2ccc(F)cc2)cc1 | inactive |  | Non-toxic |  | Activity (Mus musculus [1]): inactive; Activity (Mus musculus [6]; route intraperitoneal): 50%
5.18 | CCCc1nc2ccccc2c(=O)n1/N=C/c1ccc(Oc2ccc([N+](=O)[O-])cc2)cc1 | inactive |  | Non-toxic | inactive | Activity (Mus musculus [3]): inactive
2.23 | Cc1nc2ccccc2c(=O)n1/N=C1/C(=O)Nc2ccccc21 | inactive |  | Non-toxic | inactive | Activity (Mus musculus [1]): inactive; Activity (Mus musculus [6]): inactive
6.52 | Cc1cc(Oc2ccc(/C=N/n3c(-c4ccccc4)nc4ccccc4c3=O)cc2)ccc1Cl | inactive | 100% | Non-toxic |  | Activity (Mus musculus [1]; route intraperitoneal): 75%; ED50 (Mus musculus [10]): > 350 mg/kg; Activity (Mus musculus [3]): Active; Activity (Mus musculus [5]; route intraperitoneal): 25%; Activity (Mus musculus [6]; route intraperitoneal): 25%; Activity [11]: inactive; TD50 at 0.5 h [12]: > 350 mg/kg; Activity [13]: inactive
4.01 | Cc1nc2ccccc2c(=O)n1/N=C/c1ccc(Oc2ccc([N+](=O)[O-])cc2)cc1 | inactive |  | Non-toxic |  | 
4.41 | Cc1cc(Oc2ccc(/C=N/n3c(C)nc4ccccc4c3=O)cc2)ccc1Cl | inactive | 50% | Non-toxic | inactive | Activity (Mus musculus [1]; route intraperitoneal): 50%; Activity (Mus musculus [6]; route intraperitoneal): 25%
5.88 | CCCc1nc2ccccc2c(=O)n1/N=C/c1ccc(Oc2ccc(Br)cc2)cc1 | inactive | 25% | Non-toxic | inactive | Activity (Mus musculus [1]; route intraperitoneal): 50%; Activity (Mus musculus [6]; route intraperitoneal): 50%
6.12 | O=c1c2ccccc2nc(-c2ccccc2)n1/N=C/c1ccc(Oc2ccc([N+](=O)[O-])cc2)cc1 |  |  |  |  | Activity (Mus musculus [8]): inactive; Activity (Mus musculus [9]): inactive
6.21 | O=c1c2ccccc2nc(-c2ccccc2)n1/N=C/c1ccc(Oc2ccc(F)cc2)cc1 | inactive |  | Non-toxic | inactive | Activity (Mus musculus [6]; route intraperitoneal): 25%
6.29 | Cc1ccc(Oc2ccc(/C=N/n3c(-c4ccccc4)nc4ccccc4c3=O)cc2)cc1 |  |  |  |  | Activity (Mus musculus [8]): inactive; Activity (Mus musculus [9]): inactive
5.45 | CCCc1nc2ccccc2c(=O)n1/N=C/c1ccc(Oc2ccc(C)cc2)cc1 | inactive | 50% | Non-toxic | inactive | Activity (Mus musculus [1]): inactive; Activity (Mus musculus [6]): inactive
6.13 | O=c1c2ccccc2nc(-c2ccccc2)n1/N=C/c1ccc(Oc2ccccc2)cc1 |  |  |  |  | Activity (Mus musculus [8]): inactive; Activity (Mus musculus [9]): inactive
4.64 | Cc1nc2ccccc2c(=O)n1/N=C/c1ccc(Oc2ccc(Br)cc2)cc1 | inactive | 50% | Non-toxic |  | Activity (Mus musculus [1]): inactive
